Activity calls are given as the source filed them.
Key:
[1] = test system: Rattus norvegicus; assay: Neurotoxicity in pilocarpine-induced status epilepticus Sprague-Dawley albino rat model assessed as minimal motor impairment at 30 mg/kg, ip after 0.5 hrs by rotarod test; type: toxicity, organism-based; parameters: dose 30 mg/kg, route intraperitoneal; settings: in vivo
Procedure, shortened: (§1)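 Rat pilocarpine status epilepticus model: test carbamate given at 0 or 30 min after the first observed Racine stage 3 motor seizure, which marks SE onset. Neurotoxicity was scored within the same model.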

[2] = test system: Rattus norvegicus; assay: Anticonvulsant activity in Sprague-Dawley albino rat assessed as protection against maximal electroshock-induced seizures at 30 mg/kg, po after 1 hr; type: functional, organism-based; parameters: dose 30 mg/kg
Procedure, shortened: (§2)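 Rats dosed orally. Anti-MES protection was scored as animals protected over animals tested at each time after dosing. Neurotoxicity was scored as motor impairment or sedation, as animals affected over animals tested.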

[3] = test system: Rattus norvegicus; assay: Neurotoxicity in pilocarpine-induced status epilepticus Sprague-Dawley albino rat model assessed as minimal motor impairment at 100 mg/kg, ip after 0.5 hrs by rotarod test; type: toxicity, organism-based; parameters: dose 100 mg/kg, route intraperitoneal; settings: in vivo
[4] = test system: Mus musculus; assay: Anticonvulsant activity in albino CF1 mouse assessed as protection against subcutaneous metrazol-induced seizures at 100 mg/kg, ip after 4 hrs; type: functional, organism-based; parameters: dose 100 mg/kg
Procedure, shortened: (§3)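 Mice dosed ip at 30, 100 or 300 mg/kg, then tested 0.5 h and 4 h after administration in the MES or scMet test. Protection was recorded as animals protected over animals tested. Neurotoxicity was recorded as motor impairment or sedation, as animals affected over animals tested.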

[5] = test system: Mus musculus; assay: Anticonvulsant activity in albino CF1 mouse assessed as protection against subcutaneous metrazol-induced seizures at 300 mg/kg, ip after 0.5 hrs; type: functional, organism-based; parameters: dose 300 mg/kg; procedure, shortened: as §3
[6] = test system: Rattus norvegicus; assay: Anticonvulsant activity in Sprague-Dawley albino rat assessed as protection against maximal electroshock-induced seizures at 30 mg/kg, po after 4 hrs; type: functional, organism-based; parameters: dose 30 mg/kg; procedure, shortened: as §2
[7] = test system: Rattus norvegicus; assay: Anticonvulsant activity in Sprague-Dawley albino rat assessed as protection against maximal electroshock-induced seizures at 30 mg/kg, po after 2 hrs; type: functional, organism-based; parameters: dose 30 mg/kg; procedure, shortened: as §2
[8] = test system: Rattus norvegicus; assay: Neurotoxicity in pilocarpine-induced status epilepticus Sprague-Dawley albino rat model assessed as minimal motor impairment at 30 mg/kg, ip after 1 hr by rotarod test; type: toxicity, organism-based; parameters: dose 30 mg/kg, route intraperitoneal; settings: in vivo; procedure, shortened: as §1
[9] = test system: Rattus norvegicus; assay: Anticonvulsant activity in Sprague-Dawley albino rat assessed as protection against maximal electroshock-induced seizures at 30 mg/kg, po after 15 mins; type: functional, organism-based; parameters: dose 30 mg/kg; procedure, shortened: as §2
[10] = test system: Rattus norvegicus; assay: Neurotoxicity in pilocarpine-induced status epilepticus Sprague-Dawley albino rat model assessed as minimal motor impairment at 300 mg/kg, ip after 2 hrs by rotarod test; type: toxicity, organism-based; parameters: dose 300 mg/kg, route intraperitoneal; settings: in vivo; procedure, shortened: as §1
[11] = test system: Rattus norvegicus; assay: Neurotoxicity in pilocarpine-induced status epilepticus Sprague-Dawley albino rat model assessed as minimal motor impairment at 300 mg/kg, ip after 4 hrs by rotarod test; type: toxicity, organism-based; parameters: dose 300 mg/kg, route intraperitoneal; settings: in vivo; procedure, shortened: as §1
[12] = test system: Mus musculus; assay: Anticonvulsant activity in albino CF1 mouse assessed as protection against maximal electroshock-induced seizures at 30 mg/kg, ip after 4 hrs; type: functional, organism-based; parameters: dose 30 mg/kg; procedure, shortened: as §3
[13] = test system: Rattus norvegicus; assay: Neurotoxicity in pilocarpine-induced status epilepticus Sprague-Dawley albino rat model assessed as minimal motor impairment at 100 mg/kg, ip after 2 hrs by rotarod test; type: toxicity, organism-based; parameters: dose 100 mg/kg, route intraperitoneal; settings: in vivo
[14] = test system: Mus musculus; assay: Anticonvulsant activity in albino CF1 mouse assessed as protection against maximal electroshock-induced seizures at 300 mg/kg, ip after 4 hrs; type: functional, organism-based; parameters: dose 300 mg/kg; procedure, shortened: as §3
[15] = test system: Rattus norvegicus; assay: Neurotoxicity in pilocarpine-induced status epilepticus Sprague-Dawley albino rat model assessed as minimal motor impairment at 30 mg/kg, ip after 2 hrs by rotarod test; type: toxicity, organism-based; parameters: dose 30 mg/kg, route intraperitoneal; settings: in vivo; procedure, shortened: as §1
[16] = test system: Rattus norvegicus; assay: Neurotoxicity in pilocarpine-induced status epilepticus Sprague-Dawley albino rat model assessed as minimal motor impairment at 300 mg/kg, ip after 0.5 hrs by rotarod test; type: toxicity, organism-based; parameters: dose 300 mg/kg, route intraperitoneal; settings: in vivo; procedure, shortened: as §1
[17] = test system: Rattus norvegicus; assay: Neurotoxicity in pilocarpine-induced status epilepticus Sprague-Dawley albino rat model assessed as minimal motor impairment at 30 mg/kg, ip after 0.25 hr by rotarod test; type: toxicity, organism-based; parameters: dose 30 mg/kg, route intraperitoneal; settings: in vivo; procedure, shortened: as §1
[18] = test system: Mus musculus; assay: Anticonvulsant activity in albino CF1 mouse assessed as protection against subcutaneous metrazol-induced seizures at 30 mg/kg, ip after 0.5 hrs; type: functional, organism-based; parameters: dose 30 mg/kg; procedure, shortened: as §3
[19] = test system: Rattus norvegicus; assay: Neurotoxicity in Sprague-Dawley albino rat assessed as minimal motor impairment at 30 mg/kg, po by rotarod test; type: toxicity, organism-based; parameters: dose 30 mg/kg, route oral; settings: in vivo; procedure, shortened: as §2
[20] = test system: Mus musculus; assay: Anticonvulsant activity in albino CF1 mouse assessed as protection against subcutaneous metrazol-induced seizures at 300 mg/kg, ip after 4 hrs; type: functional, organism-based; parameters: dose 300 mg/kg; procedure, shortened: as §3
[21] = test system: Mus musculus; assay: Anticonvulsant activity in albino CF1 mouse assessed as protection against subcutaneous metrazol-induced seizures at 100 mg/kg, ip after 0.5 hrs; type: functional, organism-based; parameters: dose 100 mg/kg; procedure, shortened: as §3
[22] = test system: Rattus norvegicus; assay: Neurotoxicity in pilocarpine-induced status epilepticus Sprague-Dawley albino rat model assessed as minimal motor impairment at 100 mg/kg, ip after 4 hrs by rotarod test; type: toxicity, organism-based; parameters: dose 100 mg/kg, route intraperitoneal; settings: in vivo
[23] = test system: Rattus norvegicus; assay: Anticonvulsant activity in Sprague-Dawley albino rat assessed as protection against pilocarpine-induced status epilepticus at 65 mg/kg, ip; type: functional, organism-based; parameters: dose 65 mg/kg
Procedure, shortened: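 Pilocarpine status epilepticus model in rats. Number and severity of convulsive seizures were observed behaviourally.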

[24] = test system: Rattus norvegicus; assay: Anticonvulsant activity in Sprague-Dawley albino rat assessed as protection against maximal electroshock-induced seizures at 30 mg/kg, po after 30 mins; type: functional, organism-based; parameters: dose 30 mg/kg; procedure, shortened: as §2
[25] = test system: Rattus norvegicus; assay: Neurotoxicity in pilocarpine-induced status epilepticus Sprague-Dawley albino rat model assessed as minimal motor impairment at 300 mg/kg, ip after 0.25 hr by rotarod test; type: toxicity, organism-based; parameters: dose 300 mg/kg, route intraperitoneal; settings: in vivo; procedure, shortened: as §1
[26] = test system: Rattus norvegicus; assay: Neurotoxicity in pilocarpine-induced status epilepticus Sprague-Dawley albino rat model assessed as minimal motor impairment at 100 mg/kg, ip after 1 hr by rotarod test; type: toxicity, organism-based; parameters: dose 100 mg/kg, route intraperitoneal; settings: in vivo
[27] = test system: Mus musculus; assay: Neurotoxicity in albino CF1 mouse assessed as minimal motor impairment at 30 mg/kg, ip after 0.5 hrs by rotarod test; type: toxicity, organism-based; parameters: dose 30 mg/kg, route intraperitoneal; settings: in vivo; procedure, shortened: as §3
[28] = test system: Mus musculus; assay: Neurotoxicity in albino CF1 mouse assessed as minimal motor impairment at 300 mg/kg, ip after 0.5 hrs by rotarod test; type: toxicity, organism-based; parameters: dose 300 mg/kg, route intraperitoneal; settings: in vivo; procedure, shortened: as §3
[29] = test system: Mus musculus; assay: Anticonvulsant activity in albino CF1 mouse assessed as protection against subcutaneous metrazol-induced seizures at 30 mg/kg, ip after 4 hrs; type: functional, organism-based; parameters: dose 30 mg/kg; procedure, shortened: as §3
[30] = test system: Mus musculus; assay: Neurotoxicity in albino CF1 mouse assessed as minimal motor impairment at 100 mg/kg, ip after 4 hrs by rotarod test; type: toxicity, organism-based; parameters: dose 100 mg/kg, route intraperitoneal; settings: in vivo; procedure, shortened: as §3
[31] = test system: Rattus norvegicus; assay: Neurotoxicity in pilocarpine-induced status epilepticus Sprague-Dawley albino rat model assessed as minimal motor impairment at 30 mg/kg, ip after 4 hrs by rotarod test; type: toxicity, organism-based; parameters: dose 30 mg/kg, route intraperitoneal; settings: in vivo; procedure, shortened: as §1
[32] = test system: Mus musculus; assay: Anticonvulsant activity in albino CF1 mouse assessed as protection against maximal electroshock-induced seizures at 100 mg/kg, ip after 4 hrs; type: functional, organism-based; parameters: dose 100 mg/kg; procedure, shortened: as §3
[33] = test system: Mus musculus; assay: Neurotoxicity in albino CF1 mouse assessed as minimal motor impairment at 30 mg/kg, ip after 4 hrs by rotarod test; type: toxicity, organism-based; parameters: dose 30 mg/kg, route intraperitoneal; settings: in vivo; procedure, shortened: as §3
[34] = test system: Mus musculus; assay: Anticonvulsant activity in albino CF1 mouse assessed as protection against maximal electroshock-induced seizures at 30 mg/kg, ip after 0.5 hrs; type: functional, organism-based; parameters: dose 30 mg/kg; procedure, shortened: as §3
[35] = test system: Rattus norvegicus; assay: Neurotoxicity in pilocarpine-induced status epilepticus Sprague-Dawley albino rat model assessed as minimal motor impairment at 100 mg/kg, ip after 0.25 hr by rotarod test; type: toxicity, organism-based; parameters: dose 100 mg/kg, route intraperitoneal; settings: in vivo
[36] = test system: Mus musculus; assay: Neurotoxicity in albino CF1 mouse assessed as minimal motor impairment at 300 mg/kg, ip after 4 hrs by rotarod test; type: toxicity, organism-based; parameters: dose 300 mg/kg, route intraperitoneal; settings: in vivo; procedure, shortened: as §3
[37] = test system: Mus musculus; assay: Anticonvulsant activity in albino CF1 mouse assessed as protection against maximal electroshock-induced seizures at 300 mg/kg, ip after 0.5 hrs; type: functional, organism-based; parameters: dose 300 mg/kg; procedure, shortened: as §3
[38] = test system: Rattus norvegicus; assay: Anticonvulsant activity in po dosed Sprague-Dawley albino rat assessed as protection against subcutaneous metrazol-induced seizures; type: functional
Procedure, shortened: (§4)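 Quantitative testing: rats dosed orally or ip in MES and scMet tests, and mice dosed ip, including the 6 Hz (32 mA) psychomotor seizure test. ED50 and TD50 were reported in mg/kg with ranges in parentheses. Protective index was calculated as TD50/ED50.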

[39] = test system: Rattus norvegicus; assay: Anticonvulsant activity in po dosed Sprague-Dawley albino rat assessed as protection against maximal electroshock-induced seizures; type: functional; procedure, shortened: as §4
[40] = test system: Rattus norvegicus; assay: Protective index, ratio of TD50 for po dosed Sprague-Dawley albino rat by rotarod test to ED50 for po dosed Sprague-Dawley albino rat by subcutaneous metrazol seizures test; type: functional
Procedure, shortened: (§5)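 Protective index calculated as TD50/ED50, with TD50 and ED50 taken from the same species and dosing route.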

[41] = test system: Rattus norvegicus; assay: Protective index, ratio of TD50 for po dosed Sprague-Dawley albino rat by rotarod test to ED50 for po dosed Sprague-Dawley albino rat by maximal electroshock seizures test; type: functional; procedure, shortened: as §5
[42] = Neurotoxicity in po dosed Sprague-Dawley albino rat assessed as minimal motor impairment by rotarod test; type: toxicity, organism-based; settings: in vivo
Procedure, shortened: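 Rats dosed orally; 4 rats per time point after dosing. Neurotoxicity was scored as motor impairment or sedation and reported as number of animals affected over number tested.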

CCC(C)CCOC(N)=O (racemic)
inactive: Activity [2] | Activity [4] | Activity [5] | Activity [6] | Activity [7] | Activity [9] | Activity [12] | Activity [14] | Activity [18] | Activity [20] | Activity [21] | Activity [24] | Activity [29] | Activity [32] | Activity [34]
Toxic: Activity [3] | Activity [16] | Activity [25] | Activity [28] | Activity [35]
active: Activity [23] | Activity [37]
Non-toxic: Activity [1] | Activity [8] | Activity [10] | Activity [11] | Activity [13] | Activity [15] | Activity [17] | Activity [19] | Activity [22] | Activity [26] | Activity [27] | Activity [30] | Activity [31] | Activity [33] | Activity [36]

NC(=O)OC[C@@H](O)c1ccccc1Cl [CARISBAMATE]
8 mg/kg: ED50 [39]
137 mg/kg: TD50 [42]
18: Ratio TD50/ED50 [41]
58 mg/kg: ED50 [38]
2.4: Ratio TD50/ED50 [40]

NC(=O)OCC(COC(N)=O)c1ccccc1 [FELBAMATE]
>2: Ratio TD50/ED50 [40]
20: Ratio TD50/ED50 [41]
25 mg/kg: ED50 [39]
> 250 mg/kg: ED50 [38]
> 500 mg/kg: TD50 [42]

CCCC(CCC)C(=O)O [VALPROIC ACID]
646 mg/kg: ED50 [38]
